According to article PMC8788976 (Veterinary Medicine and Science, 2021):

Columns and labels:
[1] = Single oral dose pharmacokinetic study in Beagle dogs; format: in vivo; conditions: for AUC 24h / AUC last / C max: mean ± SD; for T last / T max: median (range)
Method in brief: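 Single oral dose of 1 or 4 mg/kg given as micronised drug in gelatine capsules, followed by 5 ml water; dogs fasted overnight until 4 h post-dose. Jugular blood taken pre-dose, at 0.25–12 h, then daily to day 21. K3-EDTA plasma (2500 g, 15 min, 4°C) stored at −80°C. Parent and pyrazol metabolite measured by SPE then HPLC-MS/MS (celecoxib internal standard). Non-compartmental analysis: Cmax observed; AUC by linear trapezoidal rule; AUCinf extrapolated using the terminal rate constant.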

[2] = Plasma concentrations in the repeated dose arthritis induction study; format: in vivo, Beagle dogs
Method in brief: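 Twelve male Beagles given oral 8 mg/kg on day 0, then 4 mg/kg weekly on days 7, 14 and 21, with stifle urate crystal inductions during the study. Jugular blood taken at time points including each intra-articular injection, and through day 56. Plasma processed as in the PK study. Pyrazol metabolite quantified by SPE then HPLC-MS/MS; values reported as mean ± SD.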

[3] = Population PK model of enflicoxib and pyrazol metabolite; parameters: species or system Beagle dogs
Method in brief: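 Population PK model built from two sources. Toxicokinetic data: 228 samples from 12 Beagles, days 1 and 28, daily 1 or 4 mg/kg. PK data: 341 parent/metabolite samples from 26 Beagles in the oral PK and two arthritis studies. Structure: two-compartment parent (first-order absorption with lag, first-order elimination) and three-compartment metabolite. Body weight included as covariate. Evaluated by visual predictive check (90% intervals); parameter CIs from non-parametric bootstrap.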

[4] = test system: COX-2 enzymes isolated from sheep placenta; conditions: ref Wagemakers et al., 2009; cited from earlier work
[5] = Plasma concentrations in the single dose arthritis induction study; format: in vivo, Beagle dogs
Method in brief: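 Ten male Beagles (23–36 months, 9–12 kg); six received oral 4 mg/kg on day 0 and again on day 12. Urate crystal suspension injected into the stifle joint on days 0 (2 h post-dose), 2, 7, 14 and 21. Jugular blood taken at each injection time and processed as for plasma PK. Parent and pyrazol metabolite quantified by HPLC-MS/MS.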

[6] = test system: urate crystal-induced acute arthritis; format: in vivo, Beagle dogs; conditions: plasma level, acute arthritis induction model in dogs
Method in brief: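 Efficacy dataset: 18 enflicoxib-treated dogs from both urate arthritis studies, giving 71 paired observations of plasma parent or pyrazol metabolite level and lameness score taken at the same time. These pairs were linked to the population PK model to define the minimum effective plasma concentration.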

[7] = test system: urate crystal-induced acute arthritis; assay: Single dose arthritis induction study; format: in vivo, Beagle dogs
Method in brief: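 Male Beagles (23–36 months, 9–12 kg). Groups: six dogs oral 4 mg/kg on days 0 and 12; three dogs reference coxib 2 mg/kg on days 0 and 14; one dog untreated. Stifle urate crystal injections on days 0 (2 h post-dose), 2, 7, 14 and 21. Blinded scoring before and 0.5–12 h after each injection. Standing plus walking lameness summed as CLS; pain scored on palpation.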

## NS(=O)(=O)c1ccc(-n2nc(C(F)(F)F)cc2-c2ccc(F)cc2F)cc1 [Pyrazol metabolite]
[1]; single oral enflicoxib 1 mg/kg
  AUC 24h: 1104 ± 502 ng·h/mL
  AUC last: 40,784 ± 10,228 ng·h/ml
  C max: 165.8 ± 48.5 ng/mL
  T last: 480 h
  T max: 132.0 (96–168) h
[1]; single oral enflicoxib 4 mg/kg
  AUC 24h: 2647 ± 1322 ng·h/mL
  AUC last: 132,329 ± 33,065 ng·h/ml
  C max: 577.0 ± 203.4 ng/mL
  T last: 480 h
  T max: 132.0 (96–168) h
[1]; single oral enflicoxib 1 or 4 mg/kg, not adequately determinable
  terminal half-life read from the graphic profile: around 14 days
[2]; day 23, 8 mg/kg loading, 4 mg/kg on days 7, 14, 21
  maximum plasma level: 1748 ± 334 ng/mL
[2]; day 56, 28 days after last dose administration
  plasma level at end of experimental period: 348 ± 152 ng/mL
[3]; apparent clearance of pyrazol metabolite, bootstrap
  CLM/F (θ7), Bootstrap Median: 0.111 L/h
[3]; apparent clearance of pyrazol metabolite, θ7·(WGT/9.9)^0.75
  CLM/F (θ7), Value: 0.111 L/h
[3]; central compartment, assumed the same as that of enflicoxib
  VM/F (θ4), Value: 6.59 L
[3]; central compartment, bootstrap
  VM/F (θ4), Bootstrap Median: 6.60 L
[3]; central-deep peripheral, bootstrap
  CLM2/F (θ12), Bootstrap Median: 0.132 L/h
[3]; central-shallow peripheral, bootstrap
  CLMP/F (θ8), Bootstrap Median: 13.2 L/h
[3]; deep peripheral compartment, bootstrap
  VM2/F (θ13), Bootstrap Median: 13.5 L
[3]; deep peripheral compartment, θ13·(WGT/9.9)^1.0
  VM2/F (θ13), Value: 13.4 L
[3]; distribution clearance central-deep peripheral, θ12·(WGT/9.9)^0.75
  CLM2/F (θ12), Value: 0.131 L/h
[3]; distribution clearance central-shallow peripheral, θ8·(WGT/9.9)^0.75
  CLMP/F (θ8), Value: 13.2 L/h
[3]; population PK model
  estimated terminal half-life: 13.8 days
[3]; random parameter, %CV
  Inter-individual variability on CLM/F, Value: 31%
  Residual variability, Value: 20%
[3]; random parameter, bootstrap
  Inter-individual variability on CLM/F, Bootstrap Median: 31%
  Residual variability, Bootstrap Median: 20%
[3]; shallow peripheral compartment, bootstrap
  VMP/F (θ9), Bootstrap Median: 29.33 L
[3]; shallow peripheral compartment, θ9·(WGT/9.9)^1.0
  VMP/F (θ9), Value: 29.3 L
[4]
  selectivity for COX-2 versus COX-1: more than 250 fold
[5]; day 0, single 4 mg/kg enflicoxib, average ± SD
  plasma concentration: 59 ± 34 ng/mL
[5]; day 2, single 4 mg/kg enflicoxib, average ± SD
  plasma concentration: 207 ± 191 ng/mL
[5]; day 7, single 4 mg/kg enflicoxib, average ± SD
  plasma concentration: 321 ± 241 ng/mL
[5]; day 14, after second 4 mg/kg dose on day 12, average ± SD
  plasma concentration: 492 ± 240 ng/mL
[5]; day 21, after second 4 mg/kg dose on day 12, average ± SD
  plasma concentration: 398 ± 172 ng/mL
[6]
  Minimum Effective Concentration (MEC): 411 ng/mL

## NS(=O)(=O)c1ccc(-n2nc(C(F)(F)F)cc2-c2ccc(F)cc2)cc1 [mavacoxib]
[7]; days 0 and 7, mavacoxib 2 mg/kg on days 0 and 14
  lameness and pain after induction: some degree of lameness and pain
[7]; days 14 and 21, after second administration on day 14, mavacoxib 2 mg/kg
  lameness or pain after induction: none or mild lameness or pain
